# Experimental data: ChEMBL document CHEMBL1125166, “Kinetic and equilibrium binding studies of amsacrine-4-carboxamides: a class of asymmetrical DNA-intercalating agents which bind by threading through the DNA helix” (J Med Chem, 1990)
# “And” between values parts separate entries of the source, which are not always exact repeats. Equal entries are not always repeated.
# Experiments:
# [1] = Fraction of the observed equilibrium absorbance change accounted in the kinetic analysis
# In short: (§1)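 SDS-induced dissociation by stopped flow. Drug–calf thymus DNA complex (400 μM base pairs, 20 μM drug, 0.1 SHE) mixed 1:1 with 20 mM SDS (monomer) at 20 °C. Finals: 200 μM DNA, 10 μM drug, 10 mM SDS; D/P also 0.2. Absorbance followed at the visible maximum. Time constants and % amplitudes obtained from exponential fitting. Fraction = resolved amplitude over equilibrium absorbance change on SDS addition.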
# Nucleic Acid [2] = experiment: Association constant for binding to poly(dG-dC) DNA in 0.01 SHE buffer, measured by ethidium displacement method for equilibrium binding to calf thymus DNA; type: nucleic-acid assay
# Nucleic Acid [3] = experiment: (§2) Time constant describing the dissociation profile of calf thymus DNA-drug complexes in 0.1 SHE buffer at 20 degree C; type: nucleic-acid assay; in short: as §1
# Nucleic Acid [4] = experiment: Association constant for binding to poly(dA-dT) DNA in 0.01 SHE buffer, measured by ethidium displacement method for equilibrium binding to calf thymus DNA; type: nucleic-acid assay
# Nucleic Acid [5] = experiment: Free drug λmax in 0.1 SHE buffer at the concentration of 50 uM for equilibrium binding to calf thymus DNA
# Nucleic Acid [6] = experiment: Free drug extinction coefficient in 0.1 SHE buffer at the concentration of 50 uM; 9.4 x 10 e-3 epcilonfor equilibrium binding to calf thymus DNA; settings: Bos taurus
# Nucleic Acid [7] = experiment: Percentage of the sum of the amplitudes evaluated in the kinetic experiment; type: nucleic-acid assay; settings: Bos taurus
# Nucleic Acid [8] = experiment: Association constant for binding to poly(dA-dT) DNA in 0.01 SHE buffer, measured by ethidium displacement method; type: nucleic-acid assay
# In short: (§3)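 Ethidium displacement in 0.01 SHE buffer with poly(dA-dT) or poly(dG-dC). Association constants corrected for quenching.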
# Nucleic Acid [9] = experiment: (§4) Fraction of the observed equilibrium absorbance change accounted in the kinetic analysis on rates with DNA-ligand ratio.; type: nucleic-acid assay; settings: Bos taurus
# Nucleic Acid [10] = experiment: as §4; type: functional; settings: Bos taurus
# Nucleic Acid [11] = experiment: Association constant for binding to poly(dG-dC) DNA in 0.01 SHE buffer, measured by ethidium displacement method; type: nucleic-acid assay; in short: as §3
# Nucleic Acid [12] = experiment: Time constant describing the association profile of calf thymus DNA-drug complexes in 0.1 SHE buffer at 20 degree C after 1 min; type: nucleic-acid assay
# In short: (§5)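 Stopped-flow association to sonicated calf thymus DNA (~10^6 MW) in 0.1 SHE at 20 °C. Final DNA 200 μM base pairs and final drug 10 μM (ratio 0.05); D/P also varied to 0.10 and 0.20. Absorbance followed at the drug's visible maximum. Traces deconvoluted into exponentials by curve stripping; at least six runs analysed separately and averaged. Amplitudes given as % of summed amplitudes.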
# Nucleic Acid [13] = experiment: Time constant describing the association profile of calf thymus DNA-drug complexes in 0.1 SHE buffer at 20 degree C after 3 min; type: nucleic-acid assay; in short: as §5
# Nucleic Acid [14] = experiment: Time constant describing the association profile of calf thymus DNA-drug complexes in 0.1 SHE buffer at 20 degree C after 2 min; type: nucleic-acid assay; in short: as §5
# Nucleic Acid [15] = experiment: (§6) Fraction of the observed equilibrium absorbance change accounted in the kinetic analysis.; type: nucleic-acid assay; in short: as §1
# Nucleic Acid [16] = experiment: as §6; type: functional; settings: Bos taurus; in short: as §1
# Nucleic Acid [17] = experiment: Time constant describing the dissociation profile of calf thymus DNA-drug complexes in 0.1 SHE buffer at 20 degree C.; type: nucleic-acid assay; in short: as §1
# Nucleic Acid [18] = experiment: Percentage of the sum of the amplitudes evaluated in the kinetic experiment.; type: functional; settings: Bos taurus; in short: as §1
# Nucleic Acid [19] = experiment: Percentage of the sum of the amplitudes in the kinetic experiment.; type: nucleic-acid assay; settings: Bos taurus
# Nucleic Acid [20] = experiment: (§7) Fraction of the observed equilibrium absorbance change accounted in the kinetic analysis off rates with DNA-ligand ratio.; type: nucleic-acid assay; settings: Bos taurus; in short: as §1
# Nucleic Acid [21] = experiment: Time constant describing the dissociation profile was studied for binding of compound to a (dA-dT)DNA; type: nucleic-acid assay
# Nucleic Acid [22] = experiment: Time constant describing the dissociation profile was studied for binding of compound to a poly(dA-dT) DNA; type: nucleic-acid assay
# Nucleic Acid [23] = experiment: as §7; type: functional; settings: Bos taurus; in short: as §1
# Nucleic Acid [24] = experiment: Time constant describing the dissociation profile was studied for binding of compound to a poly(dG-dC) DNA; type: nucleic-acid assay
# Nucleic Acid [25] = experiment: Percentage of the sum of the amplitudes evaluated in the kinetic experiment for binding of compound to a CT-DNA; type: nucleic-acid assay; settings: Bos taurus; in short: as §1
# Nucleic Acid [26] = experiment: Time constant describing the association profile was studied for variation on rates with DNA-ligand ratio.; type: nucleic-acid assay; in short: as §5
# Nucleic Acid [27] = experiment: Fraction of the observed equilibrium absorbance change accounted in the kinetic analysis or binding of compound to a (dG-dC)-DNA; type: nucleic-acid assay; settings: Bos taurus
# Nucleic Acid [28] = experiment: Percentage of the sum of the amplitudes evaluated in the kinetic experiment for binding of compound to a calf thymus DNA; settings: Bos taurus
# Nucleic Acid [29] = experiment: Fraction of the observed equilibrium absorbance change accounted in the kinetic analysis or binding of compound to a (dA-dT)-DNA; type: functional; settings: Bos taurus
# Nucleic Acid [30] = experiment: Time constant describing the association profile was studied for binding of compound to a poly(dA-dT) DNA; type: nucleic-acid assay
# Nucleic Acid [31] = experiment: Percentage of the sum of the amplitudes evaluated in the kinetic experiment for binding of compound to a (dI-dC)DNA; type: functional; settings: Bos taurus
# Nucleic Acid [32] = experiment: Time constant describing the association profile was studied for binding of compound to a (dA-dT)DNA; type: nucleic-acid assay
# Nucleic Acid [33] = experiment: Fraction of the observed equilibrium absorbance change accounted in the kinetic analysis or binding of compound to a CT-DNA; type: functional; settings: Bos taurus; in short: as §1
# Nucleic Acid [34] = experiment: as §2; type: nucleic-acid assay; remark: listed apart in the source
# In short: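 Stopped-flow absorbance at 20 °C, read at the visible absorption maxima. The complex was 400 μM sonicated calf thymus DNA (nucleotide pairs) with 20 μM drug in 0.1 SHE, mixed with an equal volume of 20 mM SDS (monomer) in the same buffer. Final: 200 μM DNA bp, 10 μM drug, 10 mM SDS (1 drug : 20 bp). Exponential decay time constants were resolved.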
# Nucleic Acid [35] = experiment: Percentage of the sum of the amplitudes evaluated in the kinetic experiment on rates with DNA-ligand ratio.; type: functional; settings: Bos taurus; in short: as §5
SMILES,λmax (nm) (Nucleic Acid [5]),ε (×10^-3) (Nucleic Acid [6]),k0 (Nucleic Acid [8]),k0 (Nucleic Acid [11]),Time constant (Nucleic Acid [12]),Time constant (Nucleic Acid [13]),Time constant (Nucleic Acid [14]),Activity (Nucleic Acid [15]; Bos taurus),other results
Nc1c2ccccc2nc2ccccc12,399,10.1,–,–,–,–,–,–,Activity [1]: 50; k0 (Nucleic Acid [2]): 1.4e+06 M⁻¹; T1 (Nucleic Acid [3]): 3 ms; T2 (Nucleic Acid [3]): 15 ms; k0 (Nucleic Acid [4]): 1.2e+06 M⁻¹; Relative amplitude (Nucleic Acid [7]): 15% and 12%
COc1cc(NS(C)(=O)=O)ccc1Nc1c2ccccc2nc2c(C(=O)NCCNCCO)cccc12,441,11.6,2.19e+07 M⁻¹,4.9e+07 M⁻¹,3 ms,66 ms,18 ms,69,Activity (Nucleic Acid [9]): 69 and 60; Activity (Nucleic Acid [10]): 68; Activity (Nucleic Acid [16]): 100
COc1cc(NS(C)(=O)=O)ccc1Nc1c2ccccc2nc2c(C(=O)NCCO)cccc12,441,10.4,890000 M⁻¹,2.4e+06 M⁻¹,4 ms,100 ms,31 ms,90 and 80,Time constant (Nucleic Acid [17]): 81 ms and 208 ms
COc1cc(NS(C)(=O)=O)ccc1Nc1c2ccccc2nc2c(C(=O)NCC(O)CO)cccc12 (configuration not stated),425,10.4,2.51e+06 M⁻¹,3.71e+07 M⁻¹,8 ms,110 ms,40 ms,77 and 88,–
COc1cc(NS(C)(=O)=O)ccc1Nc1c2ccccc2nc2c(C(=O)NCCCO)cccc12,439,10.9,950000 M⁻¹,8.12e+06 M⁻¹,4 ms,95 ms,32 ms,85 and 72,Time constant (Nucleic Acid [17]): 58 ms and 157 ms; Relative amplitude (Nucleic Acid [18]): 25% and 35%
CN(C)CCNC(=O)c1cccc2c(N)c3ccccc3nc12,407,9.4,–,–,–,–,–,–,k0 (Nucleic Acid [2]): 5e+07 M⁻¹; T1 (Nucleic Acid [3]): 6 ms; T2 (Nucleic Acid [3]): 28 ms; T3 (Nucleic Acid [3]): 86 ms; T4 (Nucleic Acid [3]): 428 ms; T1 (Nucleic Acid [12]): 4 ms; T2 (Nucleic Acid [14]): 19 ms; k0 (Nucleic Acid [4]): 2.24e+07 M⁻¹
CNC(=O)c1cccc2c(Nc3ccc(NS(C)(=O)=O)cc3OC)c3ccccc3nc12,438,11.6,350000 M⁻¹,1.51e+06 M⁻¹,2 ms,–,7 ms,54 and 79,Time constant (Nucleic Acid [17]): 11 ms and 29 ms; Relative amplitude (Nucleic Acid [19]): 52% [middle of 4 runs]
COc1cc(NS(C)(=O)=O)ccc1Nc1c2ccccc2nc2c(C(=O)NCCN(C)C)cccc12,442,12.9,2.45e+07 M⁻¹,6.6e+07 M⁻¹,5 ms,110 ms,24 ms,62,Activity (Nucleic Acid [20]): 95; Time constant (Nucleic Acid [21]): 7 ms; Time constant (Nucleic Acid [22]): 38 ms; Activity (Nucleic Acid [23]): 97; Time constant (Nucleic Acid [24]): 1640 ms and 3500 ms; Activity (Nucleic Acid [9]): 62 and 60; Relative amplitude (Nucleic Acid [25]): 41%; Activity (Nucleic Acid [10]): 72; Time constant (Nucleic Acid [26]): 5 ms; Activity (Nucleic Acid [27]): 76 and 99; Relative amplitude (Nucleic Acid [28]): 64%; Activity (Nucleic Acid [29]): 25 and 70; Time constant (Nucleic Acid [30]): 16 ms; Relative amplitude (Nucleic Acid [31]): 78%; Time constant (Nucleic Acid [32]): 3 ms; Activity (Nucleic Acid [16]): 97; Activity (Nucleic Acid [33]): 62 and 97
COc1cc(NS(C)(=O)=O)ccc1Nc1c2ccccc2nc2ccccc12,434,12.1,290000 M⁻¹,260000 M⁻¹,–,–,–,48,Time constant (Nucleic Acid [34]): 2 ms and 6 ms
COc1cc(NS(C)(=O)=O)ccc1Nc1c2ccccc2nc2c(C(=O)NCC(=O)NCCNCCO)cccc12,440,12.3,2.82e+07 M⁻¹,6.61e+07 M⁻¹,5 ms,93 ms,25 ms,–,Activity (Nucleic Acid [9]): 74; Activity (Nucleic Acid [10]): 66 and 65; Activity (Nucleic Acid [15]): 66; Relative amplitude (Nucleic Acid [35]): 33% (2×) and 48% and 37%; Activity (Nucleic Acid [16]): 100
COc1cc(NS(C)(=O)=O)ccc1Nc1c2ccccc2nc2c(C(=O)NCCCN(C)C)cccc12,441,11.6,2.34e+06 M⁻¹,3.98e+06 M⁻¹,3 ms,66 ms,15 ms,79 and 92,Relative amplitude (Nucleic Acid [19]): 31% and 39% and 55%
